Compound activity deposited in PubChem by several laboratories.
NPY Y1 blocker: NPY-Y1 (human) receptor antagonism; 200,000 compounds, 1% hits; AID 1040; P25929; HEK293-CNG Y1 cells, membrane potential fluorescence; NPY at EC95, then isoproterenol; inhibition, % at 3.6 µM;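 active = inhibition above the campaign mean inhibition of all tested compounds plus 3 SD, cut at about 20% in these data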;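 note: 0% = DMSO wells given NPY plus isoproterenol and 100% = isoproterenol alone without NPY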
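Material: HEK293 Y1/CNG channel cell line; also added: NPY (25 nM), isoproterenol (1 µM), Ro 20-1724 (25 µM); doses: one concentration, 3.6 µM, in 0.4% DMSO; schedule: compound incubation 1 h at room temperature, readout 45 min post-stimulation; technique: membrane potential fluorescence; measure: fluorescence ratio normalized to % inhibition between controls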
NPY-Y1 PAM-ag: potentiates or activates human NPY-Y1 receptor | P25929 | NPY-Y1 expressing cells, potentiator/agonist activation | activation, % at 3.6 µM | 220,000 compounds, 0.37% hits | AID 1304; in the data active = activation above about 33%, passing the limit was not always enough;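 note: cells stimulated with NPY at EC10 then isoproterenol at EC100; 0% = low agonist plus stimulus and 100% = saturating agonist plus stimulus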
NPY-Y2 PAM-ag: potentiates or activates human NPY-Y2 receptor | activation, % at 3.6 µM | AID 1359 | 220,000 compounds, 0.45% hits | P49146 | cells expressing NPY-Y2, potentiator/agonist read-out; in the data active = activation above about 27%;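 note: cells stimulated with NPY near EC25 plus isoproterenol at EC100; 0% = vehicle plus submaximal agonist and 100% = vehicle plus saturating agonist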
Target sequence (P49146 whole entry, looked up): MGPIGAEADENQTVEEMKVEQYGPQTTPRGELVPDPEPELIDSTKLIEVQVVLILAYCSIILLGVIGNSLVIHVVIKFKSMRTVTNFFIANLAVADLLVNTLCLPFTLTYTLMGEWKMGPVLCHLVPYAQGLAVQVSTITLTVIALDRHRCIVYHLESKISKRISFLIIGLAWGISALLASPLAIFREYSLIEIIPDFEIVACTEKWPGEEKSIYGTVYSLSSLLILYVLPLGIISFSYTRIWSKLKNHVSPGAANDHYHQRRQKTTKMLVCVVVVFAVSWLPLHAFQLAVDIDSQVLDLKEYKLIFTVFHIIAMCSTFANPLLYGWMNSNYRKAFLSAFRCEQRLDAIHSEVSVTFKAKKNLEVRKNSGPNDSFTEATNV
RAM network inh: blocks the yeast RAM network. S. cerevisiae dse1pr::URA3 reporter, 5-FOA growth OD615, 2 d; analog-sensitive cbk1-as2 kinase mutant strain. inhibition, % at 50 µM. 190,000 compounds, 1.8% hits. AID 868;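 active = inhibition above a set limit, 3 SD over mean compound inhibition, cut at about 8.4% in these data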;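 note: 0% = DMSO-only wells with no growth and 100% = 10 µM 1-NA-PP1 full growth; inhibition rescues growth on 5-FOA so higher OD means more RAM inhibition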
Insulin prom inh: TRM-6 insulin promoter activity inhibition | TRM-6 cells, insulin promoter-eGFP reporter, imaging; reporter expression induced with tamoxifen | 130,000 compounds, 0.9% hits | inhibition, % at 2 µM;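 active = inhibition above the mean plus 3 SD, with well images judged a real hit on visual review, cut at about 60% in these data, passing the limit was not always enough; inconclusive = inhibition over the cutoff but images rejected on review; inactive = inhibition not above the cutoff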
NPY Y2 blocker: blocks the human neuropeptide Y Y2 receptor. P49146. NPY-Y2 expressing cells, antagonist mode. inhibition, % at 2.7 µM. 140,000 compounds, 0.99% hits. AID 793; in the data active = inhibition above about 17%;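 note: 0% = vehicle with agonist challenge and 100% = reference antagonist with challenge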
NPY-Y1 pot conf: human NPY-Y1 potentiation or agonism, confirmation; shares compounds with NPY-Y1 PAM-ag; cell-based NPY-Y1 potentiator/agonist assay; activation, % at 3.6 µM; 280 compounds, 20% hits; AID 1546; in the data active = activation above about 45%;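 note: cells challenged with NPY at its EC10 plus isoproterenol stimulus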
NPY-Y2 counter: NPY-Y2 potentiation or agonism as NPY-Y1 counter-screen; HEK293-CNG cells, membrane-potential fluorescence (FLIPR), 1536-well; shares compounds with NPY-Y1 PAM-ag; activation, % at 3.6 µM; AID 1649; 280 compounds, 20% hits
NPY-Y1 agonist: counter-screen for NPY-Y1 potentiators: agonists of human NPY-Y1; shares compounds with NPY-Y1 PAM-ag; HEK293 Y1-CNGC, membrane potential fluorescence, agonist mode; activation, % at 3.6 µM; 280 compounds, 50% hits;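 active = percent activation above the mean of DMSO-only control wells plus 3 SD of those wells, cut at about 18% in these data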;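 note: cells challenged with isoproterenol plus Ro 20-1724 with no NPY in test wells; Y1 agonism lowers isoproterenol-driven cAMP and reduces probe fluorescence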
NPY-Y2 agonist: activates human NPY-Y2, counter-screen for NPY-Y1 hits; shares compounds with NPY-Y1 PAM-ag; HEK293 Y2-CNGC, membrane potential fluorescence, agonist mode; activation, % at 3.6 µM; 280 compounds, 67% hits;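 active = activation above the solvent-only control wells' mean plus 3 SD, cut at about 11% in these data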;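 note: 0% = DMSO with isoproterenol and 100% = 40 nM NPY maximal response; agonism lowers cAMP so well fluorescence drops in active wells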
CNGC inh 2: blocks cyclic nucleotide gated channel in NPY-Y1 counter-screen. inhibition, % at 3.6 µM. 280 compounds, 42% hits. HEK293-CNG parental, isoproterenol cAMP, membrane potential fluorescence. shares compounds with NPY-Y1 PAM-ag;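 active = inhibition above the mean of stimulated solvent-only control wells plus 3 SD, cut at about 22% in these data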;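 note: 0% = isoproterenol-stimulated DMSO wells and 100% = unstimulated DMSO wells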
NPY-Y2 pot conf: human NPY-Y2 potentiation or agonism, confirmation; shares compounds with NPY-Y2 PAM-ag; cell-based NPY-Y2 potentiator/agonist assay; activation, % at 3.6 µM; 450 compounds, 20% hits
NPY-Y1 counter: NPY-Y1 potentiation or agonism as NPY-Y2 counter-screen; Y1 HEK293-CNG cells, membrane potential fluorescence; AID 1651; 450 compounds, 20% hits; shares compounds with NPY-Y2 PAM-ag; activation, % at 3.6 µM; in the data active = activation above about 45%;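 note: cells stimulated with submaximal NPY then isoproterenol with phosphodiesterase inhibitor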
NPY-Y1 agonist 2: human NPY-Y1 agonism as NPY-Y2 potentiator counter-screen | shares compounds with NPY-Y2 PAM-ag | HEK293 Y1-CNGC, membrane potential fluorescence | activation, % at 3.6 µM | 450 compounds, 37% hits | AID 1702;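 active = activation above the mean of DMSO-only control wells plus 3 SD, cut at about 18% in these data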;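 note: cells stimulated with 1 µM isoproterenol plus the PDE inhibitor Ro 20-1724; 0% = isoproterenol with DMSO and no NPY and 100% = 40 nM NPY; Y1 agonists lower the membrane potential dye signal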
CNGC inhibitor: blocks CNG channel activity, counter-screen for NPY-Y2 potentiators; shares compounds with NPY-Y2 PAM-ag; inhibition, % at 3.6 µM; HEK293-CNG parental, isoproterenol cAMP, membrane potential fluorescence; 450 compounds, 32% hits;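 active = inhibition above the control-well mean plus 3 SD of those wells, cut at about 22% in these data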;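 note: 0% = DMSO with isoproterenol and 100% = DMSO without isoproterenol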
Y2 agonist ctr: NPY-Y2 agonism, counter-screen for Y2 potentiators | AID 1710 | HEK293 Y2/CNGC cells, membrane potential fluorescence, agonist mode | 450 compounds, 56% hits | activation, % at 3.6 µM | shares compounds with NPY-Y2 PAM-ag;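 active = activation above the mean of solvent-only control wells plus 3 SD, cut at about 10% in these data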;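 note: cells stimulated by isoproterenol with no NPY added so direct agonism is tested; 0% = DMSO with isoproterenol alone and 100% = NPY at EC100 plus isoproterenol; agonism lowers probe fluorescence through less cAMP and CNG channel opening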
* hit, by the source's call; ? = inconclusive; · = no result shown. Compounds with a hit are over-represented: about 3.8% of the library has one in this group of screens. Cut-off read from the data, not from the text of the source, unless noted: active = activation above about 33%; inactive = the rest.

SMILES | NPY Y1 blocker | NPY-Y1 PAM-ag | NPY-Y2 PAM-ag | RAM network inh | Insulin prom inh | NPY Y2 blocker | NPY-Y1 pot conf | NPY-Y2 counter | NPY-Y1 agonist | NPY-Y2 agonist | CNGC inh 2 | others
Cc1cccc(Nc2c(-c3ccc(O)cc3)nc3ncccn23)c1 | -3 | 40* | 29 | 2 | · | · | 32 | 29 | 16 | 31* | 23*
CCN1CCC(NC(=O)Nc2cccc(C(F)(F)F)c2)CC1 | -1 | 36* | 0 | 1 | · | · | 2 | 2 | -2 | -4 | 7
Cc1c(C)c(C)c(S(=O)(=O)N2CCNCC2)c(C)c1C | 19 | -22 | -5 | 1 | -7 | · | · | · | · | · | ·
Cc1ccc(NC2Sc3ccccc3NC2=O)cc1 (stereo not given) | 0 | 26 | 7 | 2 | 9 | · | · | · | · | · | ·
O=C(Cc1ccc(Cl)cc1)Nc1cccc(S(=O)(=O)Nc2ccccc2F)c1 | -8 | 38 | 38* | 8 | 16 | -4 | · | · | · | · | · | NPY-Y2 pot conf=14;NPY-Y1 counter=22;NPY-Y1 agonist 2=13;CNGC inhibitor=16;Y2 agonist ctr=20*
O=C(COc1ccc2c(c1)C(=O)CC1(CCCCC1)O2)NCc1ccccn1 | 8 | -5 | 4 | 0 | · | -2 | · | · | · | · | ·
COc1ccc(-c2ccc(CCC(=O)O)n2-c2ccccc2O)cc1 | · | -4 | -9 | · | · | · | · | · | · | · | ·
Cc1cc(C)cc(OCC(O)CN2CCN(Cc3ccc4c(c3)OCO4)CC2)c1 (stereo not given) | -2 | 50* | 11 | 1 | ? | · | -15 | -4 | -3 | 8 | -11
Cc1ccc(S(=O)(=O)N2CCN(CC(=O)N/N=C\c3ccc(Cl)c([N+](=O)[O-])c3)CC2)cc1 | -4 | 22 | 27* | -1 | 12 | -3 | · | · | · | · | · | NPY-Y2 pot conf=14;NPY-Y1 counter=20;NPY-Y1 agonist 2=14;CNGC inhibitor=25*;Y2 agonist ctr=12*
COc1ccc(Nc2nnc(SC(C(=O)Nc3cc(C)ccc3C)c3ccccc3)s2)cc1 (stereo not given) | -7 | 5 | 5 | 4 | · | · | · | · | · | · | ·
CCn1ccnc1CN1CCc2c([nH]c3ccccc23)C1C(C)(C)C (stereo not given) | -5 | 34* | 15 | 0 | · | · | 16 | 11 | 7 | 22* | 11
COC(=O)c1cc(C(=O)c2ccc(Cl)cc2)n2c(=O)/c(=C\N(C)C)sc12 | -9 | 35* | 16 | 5 | · | · | 14 | 12 | 19* | 12* | 11
Nc1nc(Cl)cc(N2CCC(c3cc(-c4ccc(Cl)cc4)n[nH]3)CC2)n1 | -5 | 55* | 33 | 2 | -7 | -2 | 15 | 15 | 1 | 15* | 6
CCCCCCCCCCCCCCCCn1cc[n+](CC(C)=O)c1 | -4 | 58* | 23 | -2 | -31 | · | 58* | 25 | 38* | 19* | 28*
